From ChEMBL document CHEMBL1154888, “Discorhabdins from the Korean marine sponge Sceptrella sp” (J Nat Prod, 2010)
Converted amounts (≈) assume the structure as drawn.

Tests used:
Proteus vulgaris = assay: Antibacterial activity against Proteus vulgaris ATCC 3851; format: functional
Salmonella enterica = assay: Antibacterial activity against Salmonella Typhimurium ATCC 14028; format: functional, Salmonella enterica subsp. enterica serovar Typhimurium
Staphylococcus aureus = assay: Antibacterial activity against Staphylococcus aureus […]; format: functional
Micrococcus luteus = assay: Antibacterial activity against Micrococcus luteus IFO 12708; format: functional
Escherichia coli = assay: Antibacterial activity against Escherichia coli ATCC 25922; format: functional
Bacillus subtilis = assay: Antibacterial activity against Bacillus subtilis ATCC 6633; format: functional
K562 = assay: Cytotoxicity against human K562 cells assessed as viable cells after 72 hrs by MTS/PMS assay; format: functional, cell-based; settings: K562, 72 h
Sortase A = molecular target: T1, Sortase A (Staphylococcus aureus, UniProt Q9S446); assay: Inhibition of Staphylococcus aureus sortase A after 1 hr in the presence of fluorescent peptide Dabcul-QALPETGEE-Edans by fluorimetry
T1 sequence (Q9S446 whole entry): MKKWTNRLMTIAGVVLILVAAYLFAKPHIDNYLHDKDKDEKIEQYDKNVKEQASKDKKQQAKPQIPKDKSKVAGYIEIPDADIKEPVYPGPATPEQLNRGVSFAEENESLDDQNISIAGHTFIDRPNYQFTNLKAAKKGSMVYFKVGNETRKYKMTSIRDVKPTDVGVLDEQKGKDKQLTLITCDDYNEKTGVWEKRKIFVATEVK
How it was run: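 p-Hydroxymercuribenzoic acid (p-HMB) run alongside as the positive control.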

[1] = molecular target: T2, Sortase A (Staphylococcus aureus) (UniProt Q9S446); assay: Selectivity ratio, inhibition of recombinant sortase A from Staphylococcus aureus of drug over the para-(hydroxymercury)benzoic acid sodium salt
T2 sequence (whole entry): T1 sequence (Q9S446 whole entry)

SMILES	MIC (Proteus vulgaris) [µg/mL]	MIC (Salmonella enterica) [µg/mL]	MIC (Staphylococcus aureus) [µg/mL]	MIC (Micrococcus luteus) [µg/mL]	MIC (Escherichia coli) [µg/mL]	MIC (Bacillus subtilis) [µg/mL]	IC50 (K562) [µM]	IC50 (Sortase A) [µM]	Selectivity ratio [1]
O=C1C2=C3C4=[N+](CCc5c[nH]c1c54)C1C[C@@]34C[C@@H](N2)SC4=CC1=O	> 100	> 100	100	6.25	> 100	25	6.1		
O=C1C=C[C@]2(C=C1Br)CCNC1=C2C2=NCCc3c[nH]c(c32)C1=O	25 (≈ 65.1 µM)	50 (≈ 130 µM)	100 (≈ 260 µM)	50 (≈ 130 µM)	> 100	50 (≈ 130 µM)	1.3	186	
O=C1C2=C3C4=[N+](CCc5c[nH]c1c54)C1[C@H](O)CC(=O)[C@@]3(C[C@@H](O)N2)[C@H]1O	> 100	> 100	> 100	50	> 100	> 100	2.2	6.5	10
O=C1C2=C3C4=[N+](CCc5c[nH]c1c54)C1[C@H](O)C=C4S[C@@H](C[C@@]43[C@H]1O)N2	50	> 100	> 100	25	> 100	100	2.5	192	
O=C1C2=C3C4=[N+](CCc5c[nH]c1c54)C1C[C@@]34C[C@@H](N2)SC4=C[C@H]1O	50	> 100	> 100	25	> 100	25	2.1	75.7	
CO[C@H]1C2C(=O)C=C3S[C@H]4C[C@]31C1=C(N4)C(=O)c3[nH]cc4c3C1=[N+]2CC4	100	100	50	12.5	> 100	50	2.5	146	
O=C1C2=C3C4=[N+](CCc5c[nH]c1c54)C1C(=O)C=C4S[C@@H](C[C@@]43[C@H]1O)N2	100	100	50	12.5	> 100	25	4.5	130	
O=C1C=C[C@@]23C[C@@H](NC4=C2C2=NCCc5c[nH]c(c52)C4=O)SC3=C1 [1-DEBROMODISCORHABDIN B]	50 (≈ 149 µM)	50 (≈ 149 µM)	25 (≈ 74.5 µM)	25 (≈ 74.5 µM)	> 100	12.5 (≈ 37.3 µM)	25	160	
O=C1C=C2S[C@H]3C[C@]2(C=C1Br)C1=C(N3)C(=O)c2[nH]cc3c2C1=NCC3 [(+)-DISCORHABDIN B]	3.12 (≈ 7.54 µM)	100 (≈ 241 µM)	50 (≈ 121 µM)	25 (≈ 60.3 µM)	> 100	12.5 (≈ 30.2 µM)	7.2	132	
CC1(C)S[C@@H]2[C@H](NC(=O)[C@H](N)c3ccccc3)C(=O)N2[C@H]1C(=O)O [AMPICILLIN]	3.12 (≈ 8.93 µM)	3.12 (≈ 8.93 µM)	1.56 (≈ 4.46 µM)	1.56 (≈ 4.46 µM)	12.5 (≈ 35.8 µM)	1.56 (≈ 4.46 µM)			
O=C1C=CC2(C=C1)CCNC1=C2C2=NCCc3c[nH]c(c32)C1=O [DIDEBROMODISCORHABDIN C]	> 100	> 100	> 100	> 100	> 100	> 100	21	127	
O=C1C2=C(C3=NCCc4c[nH]c1c43)C1(C=C(Br)C(O)C(Br)=C1)CCN2 (centres undefined) [DIHYDRODISCORHABDIN C]	> 100	> 100	> 100	100 (≈ 215 µM)	> 100	100 (≈ 215 µM)	20.2	> 300	
O=C1C(Br)=CC2(C=C1Br)CCNC1=C2C2=NCCc3c[nH]c(c32)C1=O [DISCORHABDIN C]	50 (≈ 108 µM)	> 100	> 100	12.5 (≈ 27 µM)	> 100	25 (≈ 54 µM)	25.2	165	
COc1cccc2c1C(=O)c1c(O)c3c(c(O)c1C2=O)C[C@@](O)(C(=O)CO)C[C@@H]3O[C@H]1C[C@H](N)[C@H](O)[C@H](C)O1 [DOXORUBICIN]							8.5		
O=C1C(NCCc2ccc(O)cc2)=CC2=NCCc3c[nH]c1c32 [MAKALUVAMINE D]	> 100	100 (≈ 325 µM)	> 100	50 (≈ 163 µM)	> 100	25 (≈ 81.3 µM)	24.6	148	
O=C1C(NC2Cc3cc(Br)c(O)cc3S2)=CC2=NCCc3c[nH]c1c32 (centres undefined) [MAKALUVAMINE F]	25 (≈ 60.1 µM)	100 (≈ 240 µM)	50 (≈ 120 µM)	3.12 (≈ 7.51 µM)	> 100	12.5 (≈ 30 µM)	8.9	175	
